Calls of active or inactive are those of the source. The rule behind the calls is not given here.
Experiments:
[1] = tested on: Mus musculus; test: Anticonvulsant activity against metrazole-induced seizures in Carworth Farms No.1 mouse up to 300 mg/kg; format: functional, organism-based; design: dose 300 mg/kg
Summary of the method: (§1)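 Male Carworth Farms No. 1 mice were used, with the highest dose tested being 300 mg/kg.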

[2] = tested on: Mus musculus; test: Anticonvulsant activity against maximal electroshock-induced seizures in Carworth Farms No.1 mouse up to 300 mg/kg; format: functional, organism-based; design: dose 300 mg/kg; summary of the method: as §1

O=C(CCl)N1C(=O)CC(c2ccccc2)C1=O (stereo not drawn)
Activity [1]: inactive
Activity [2]: inactive

O=C(CCl)Nc1ccc(CCN2C(=O)CC(c3ccccc3)C2=O)cc1 (stereo not drawn)
Activity [1]: inactive
Activity [2]: inactive

CC(=O)Nc1ccc(CCN2C(=O)CC(c3ccccc3)C2=O)cc1 (stereo not drawn)
Activity [1]: inactive
Activity [2]: inactive

O=C1CC(c2ccccc2)C(=O)N1CCc1ccc(N2C(=O)C=CC2=O)cc1 (stereo not drawn)
Activity [1]: inactive
Activity [2]: inactive

Nc1ccc(CCN2C(=O)CC(c3ccccc3)C2=O)cc1 (stereo not drawn)
Activity [1]: inactive
Activity [2]: inactive

CN1C(=O)C(CCNC(=O)CCl)C(C)(c2ccccc2)C1=O (stereo not drawn)
Activity [1]: inactive
Activity [2]: inactive

O=C(O)/C=C\C(=O)Nc1ccc(CCN2C(=O)CC(c3ccccc3)C2=O)cc1 (stereo not drawn)
Activity [1]: inactive
Activity [2]: inactive

N#CCN1C(=O)CC(c2ccccc2)C1=O (stereo not drawn)
Activity [1]: inactive
Activity [2]: inactive

O=C1CC(c2ccccc2)C(=O)N1CCc1ccccc1 (stereo not drawn)
Activity [1]: inactive
Activity [2]: inactive

NCCN1C(=O)CC(c2ccccc2)C1=O (stereo not drawn)
Activity [1]: inactive
Activity [2]: inactive

O=C(O)/C=C\C(=O)NCCN1C(=O)CC(c2ccccc2)C1=O (stereo not drawn)
Activity [1]: inactive
Activity [2]: inactive

O=C1C=CC(=O)N1CCN1C(=O)CC(c2ccccc2)C1=O (stereo not drawn)
Activity [1]: inactive
Activity [2]: inactive

O=C(CCl)NCCN1C(=O)CC(c2ccccc2)C1=O (stereo not drawn)
Activity [1]: inactive
Activity [2]: inactive

O=C(CCl)NCCCN1C(=O)CC(CCCNC(=O)CCl)(c2ccccc2)C1=O (stereo not drawn)
Activity [1]: inactive
Activity [2]: inactive
